In ChEMBL document CHEMBL4145545, “Synthesis and structure-activity relationships of asymmetric dimeric β-carboline derivatives as potential antitumor agents” (Eur J Med Chem, 2018):
Activity calls are given as the source filed them. The rule behind the calls is not given here.

Columns and labels:
[1] = Cytotoxicity against human BGC cells assessed as cell growth inhibition after 24 hrs by MTT assay; assay type: functional, cell-based
Method in brief: (§1)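 Cell lines grown to log phase in RPMI-1640 with 10% FBS, penicillin and streptomycin. About 10^5 cells/mL were plated and pre-incubated 24 h at 37 °C in 5% CO2. Compounds were given in DMSO, final ≤2% (v/v). MTT read-out was OD at 490 nm. Triplicate wells per concentration, each assay run ≥3 times. IC50 is 50% OD reduction versus untreated cells, calculated by the Logit method. Cisplatin was the reference.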

769-P = experiment: Cytotoxicity against human 769-P cells assessed as cell growth inhibition after 24 hrs by MTT assay; assay type: functional, cell-based; method in brief: as §1
[2] = test system: Lewis lung carcinoma cell line; experiment: Cytotoxicity against mouse LLC cells assessed as cell growth inhibition after 24 hrs by MTT assay; assay type: functional, cell-based; method in brief: as §1
MCF7 = experiment: Cytotoxicity against human MCF7 cells assessed as cell growth inhibition after 24 hrs by MTT assay; assay type: functional, cell-based; details: MCF7, 24 h; method in brief: as §1
SK-OV-3 = experiment: Cytotoxicity against human SKOV3 cells assessed as cell growth inhibition after 24 hrs by MTT assay; assay type: functional, cell-based; details: SK-OV-3, 24 h; method in brief: as §1
HT-29 = experiment: Cytotoxicity against human HT-29 cells assessed as cell growth inhibition after 24 hrs by MTT assay; assay type: functional, cell-based; details: HT-29, 24 h; method in brief: as §1
A-375 = experiment: Cytotoxicity against human A375 cells assessed as cell growth inhibition after 24 hrs by MTT assay; assay type: functional, cell-based; details: A-375, 24 h; method in brief: as §1
HepG2 = experiment: Cytotoxicity against human HepG2 cells assessed as cell growth inhibition after 24 hrs by MTT assay; assay type: functional, cell-based; details: HepG2, 24 h; method in brief: as §1
ECa-109 cell line = experiment: Cytotoxicity against human ECA109 cells assessed as cell growth inhibition after 24 hrs by MTT assay; assay type: functional, cell-based; details: ECa-109, 24 h; method in brief: as §1
Mus musculus [3] = experiment: Hepatotoxicity in Kunming mouse at 5 to 500 mg/kg, ip after 14 days by macroscopic method; assay type: toxicity, organism-based; details: in vivo, 336 h
Mus musculus [4] = experiment: Neurotoxicity in Kunming mouse assessed as supination at 5 to 500 mg/kg, ip observed continuously for first 2 hrs, intermittently for next 24 hrs and occasionally thereafter for 14 days; assay type: toxicity, organism-based; details: in vivo
Method in brief: (§2)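 SPF KM mice, 6-8 weeks, 19-22 g, fasted overnight with water available. Single i.p. dose, 5.0 to 500 mg kg-1 in 0.5% CMC-Na, 10 mice per group (5 male, 5 female). Observed for behaviour, neurotoxic signs and deaths, then killed on day 14 and heart, liver and kidneys inspected macroscopically. LD50 derived graphically.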

Sarcoma-180 = experiment: Antitumor activity against mouse Sarcoma 180 cells implanted in mouse assessed as tumor growth inhibition at 30 mg/kg, ip administered once per day for 7 consecutive days starting from 24 hrs post tumor inoculation and measured on day 21 post tumor inoculation relative to control; assay type: functional; details: Sarcoma-180, ip, read-out: TGI
Method in brief: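 Tumour cells passaged in mice for 7 days, then 2 × 10^6 viable cells given s.c. into the armpit of female mice, 10 per group. […] CTX at 30 mg kg-1 as reference, vehicle as negative control. Body weight recorded every 3 days. Tumours excised and weighed on day 21. Inhibition = (C − T)/C × 100, using mean tumour weights.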

Mus musculus [5] = experiment: Neurotoxicity in Kunming mouse assessed as tremble at 5 to 500 mg/kg, ip observed continuously for first 2 hrs, intermittently for next 24 hrs and occasionally thereafter for 14 days; assay type: toxicity, organism-based; details: in vivo; method in brief: as §2
Mus musculus [6] = experiment: Nephrotoxicity in Kunming mouse at 5 to 500 mg/kg, ip after 14 days by macroscopic method; assay type: toxicity, organism-based; details: in vivo, 336 h
Mus musculus [7] = experiment: Acute toxicity in ip dosed Kunming mouse assessed as death at higher dose up to 4 to 8 hrs; assay type: organism-based; details: in vivo; method in brief: as §2
[8] = Acute toxicity in ip dosed Kunming mouse observed continuously for first 2 hrs, intermittently for next 24 hrs and occasionally thereafter for 14 days; assay type: organism-based; details: in vivo; method in brief: as §2
Mus musculus [9] = experiment: Neurotoxicity in Kunming mouse assessed as jumping behavior at 5 to 500 mg/kg, ip observed continuously for first 2 hrs, intermittently for next 24 hrs and occasionally thereafter for 14 days; assay type: toxicity, organism-based; details: in vivo; method in brief: as §2
Mus musculus [10] = experiment: Cardiotoxicity in Kunming mouse at 5 to 500 mg/kg, ip after 14 days by macroscopic method; assay type: toxicity, organism-based; details: in vivo, 336 h
Mus musculus [11] = experiment: Neurotoxicity in Kunming mouse assessed as twitch at 5 to 500 mg/kg, ip observed continuously for first 2 hrs, intermittently for next 24 hrs and occasionally thereafter for 14 days; assay type: toxicity, organism-based; details: in vivo; method in brief: as §2
Chorioallantoic membrane = experiment: In vivo antiangiogenic activity in chicken embryo chorioallantoic membrane at 50 uM/disc after 48 hrs by microscopic method; assay type: functional, organism-based; details: Gallus gallus

Row | Structure (SMILES) | IC50 [1] | IC50 (769-P) | IC50 [2] | IC50 (MCF7) | IC50 (SK-OV-3) | IC50 (HT-29) | IC50 (A-375) | IC50 (HepG2) | IC50 (ECa-109 cell line) | Activity (Mus musculus [3]) | Activity (Mus musculus [4]) | inhibition in vivo at 30 mg/kg (Sarcoma-180) | Activity (Mus musculus [5]) | Activity (Mus musculus [6]) | Activity (Mus musculus [7]) | LD50 at 14 days [8] | Activity (Mus musculus [9]) | Activity (Mus musculus [10]) | Activity (Mus musculus [11]) | Activity (Chorioallantoic membrane)
1 | Cc1nccc2c3ccc(OCCCCCCn4c5ccccc5c5ccncc54)cc3n(CCCc3ccccc3)c12 | 11.2 µM | 13.1 µM | 28.2 µM | 8.5 µM | 76.4 µM | 16.2 µM | 37.1 µM | 12.1 µM | 12.6 µM | – | – | – | – | – | – | – | – | – | – | –
2 | COc1cc(-c2nccc3c4ccccc4n(CCCCOc4ccc5c6ccnc(C)c6n(CCCc6ccccc6)c5c4)c23)cc(OC)c1OC | 18.2 µM | 14.1 µM | 8.7 µM | 11.7 µM | 10.3 µM | 3.9 µM | 7.1 µM | 24.9 µM | 9.7 µM | – | – | – | – | – | – | – | – | – | – | –
3 | Cc1nccc2c3ccccc3n(CCCCCCOc3ccc4c5ccnc(C)c5n(CCCc5ccccc5)c4c3)c12 | 12.5 µM | 16.1 µM | 14.1 µM | 11.7 µM | 19.4 µM | 28.1 µM | 15.8 µM | 14.1 µM | 15.1 µM | – | – | – | – | – | – | – | – | – | – | –
4 | CCn1c2cc(OCCCCCn3c4ccccc4c4ccnc(C)c43)ccc2c2ccnc(C)c21 | 35.4 µM | 70.6 µM | > 100 µM | 56.3 µM | 30.8 µM | 14.9 µM | 31.5 µM | 112 µM | 46.6 µM | – | – | – | – | – | – | – | – | – | – | –
5 | Cc1nccc2c3ccc(OCCCCn4c5ccccc5c5ccnc(-c6ccccc6Cl)c54)cc3n(CCCc3ccccc3)c12 | 12.4 µM | 21.9 µM | 10.1 µM | 5.9 µM | 22.9 µM | 20.2 µM | 3.9 µM | 14.4 µM | 18.4 µM | – | – | – | – | – | – | – | – | – | – | –
6 | Cc1nccc2c3ccccc3n(CCCCOc3ccc4c5ccnc(C)c5n(CCCc5ccccc5)c4c3)c12.Cl | 7.4 µM | 9.9 µM | 4.4 µM | 4 µM | 13.1 µM | 14.1 µM | 8.4 µM | 9.1 µM | 9.9 µM | Non-Toxic | Non-Toxic | 36.7% | Non-Toxic | Non-Toxic | Toxic | 150 mg/kg | Non-Toxic | Non-Toxic | Non-Toxic | –
7 | CCCCn1c2cc(OCCCCCCn3c4ccccc4c4ccncc43)ccc2c2ccnc(C)c21 | > 100 µM | > 100 µM | 46.1 µM | > 100 µM | > 100 µM | > 100 µM | 78.3 µM | 51.7 µM | > 100 µM | – | – | – | – | – | – | – | – | – | – | –
8 | CCCCn1c2cc(OCCCCCn3c4ccccc4c4ccnc(C)c43)ccc2c2ccnc(C)c21 | > 100 µM | 11.6 µM | 12.4 µM | > 100 µM | 14.3 µM | 10.1 µM | 50.8 µM | > 100 µM | > 100 µM | – | – | – | – | – | – | – | – | – | – | –
9 | CCCCn1c2cc(OCCCCCn3c4ccccc4c4ccncc43)ccc2c2ccnc(C)c21 | > 100 µM | 31.1 µM | > 100 µM | 16.7 µM | 65.1 µM | 32.6 µM | > 100 µM | 65.1 µM | > 100 µM | – | – | – | – | – | – | – | – | – | – | –
10 | COc1ccc(-c2nccc3c4ccccc4n(CCCCOc4ccc5c6ccnc(C)c6n(CCCc6ccccc6)c5c4)c23)cc1OC | 9.7 µM | 8.2 µM | 6.2 µM | 7.2 µM | 8.8 µM | 22.7 µM | 6.7 µM | 2.4 µM | 9.3 µM | – | – | – | – | – | – | – | – | – | – | –
11 | CCn1c2cc(OCCCCCCn3c4ccccc4c4ccnc(C)c43)ccc2c2ccnc(C)c21 | 44.7 µM | 75.2 µM | 51.1 µM | 75.2 µM | 11.2 µM | 36.2 µM | 74.6 µM | 74.6 µM | 61.4 µM | – | – | – | – | – | – | – | – | – | – | –
12 | Cc1nccc2c3ccc(OCCCCn4c5ccccc5c5ccnc(C(C)C)c54)cc3n(CCCc3ccccc3)c12 | 37.8 µM | 18.5 µM | 10.8 µM | 14.4 µM | 28.1 µM | 12.1 µM | 23.8 µM | 46.2 µM | 16.2 µM | – | – | – | – | – | – | – | – | – | – | –
13 | Cc1nccc2c3ccc(OCCCCn4c5ccccc5c5ccnc(-c6cccnc6)c54)cc3n(CCCc3ccccc3)c12 | 4.2 µM | 7.2 µM | 9.4 µM | 29.8 µM | 22.9 µM | 11.2 µM | 18.9 µM | 10.7 µM | 12.9 µM | – | – | – | – | – | – | – | – | – | – | –
14 | CCCCn1c2cc(OCCCCn3c4ccccc4c4ccncc43)ccc2c2ccnc(C)c21 | 41.5 µM | 22.9 µM | 38 µM | 28.8 µM | 17.3 µM | 21.8 µM | 72.4 µM | 29.5 µM | 21.8 µM | – | – | – | – | – | – | – | – | – | – | –
15 | CCn1c2cc(OCCCCCCn3c4ccccc4c4ccncc43)ccc2c2ccnc(C)c21 | 40.7 µM | > 100 µM | 21.8 µM | 19 µM | > 100 µM | 60.3 µM | 34.7 µM | > 100 µM | 17.4 µM | – | – | – | – | – | – | – | – | – | – | –
16 | CCn1c2cc(OCCCCn3c4ccccc4c4ccncc43)ccc2c2ccnc(C)c21 | 41.5 µM | 27.4 µM | 16.5 µM | 19.4 µM | 19.8 µM | 37 µM | 30.7 µM | > 100 µM | 37 µM | – | – | – | – | – | – | – | – | – | – | –
17 | COc1ccc(/C=C\c2cc(OC)c(OC)c(OC)c2)cc1OP(=O)(O)O | – | – | – | – | – | – | – | – | – | – | – | – | – | – | – | – | – | – | – | Active
